High-throughput results from PubChem.
INS-1E GSIS act – primary screen for activators of insulin secretion dependent on glucose, INS-1E cells, GLuc reporter luminescence. INS-1E GLuc reporter insulin secretion, 2-3 h. hit rate 0.61% among 370,000. activation, % at 16.6 µM. AID 743287;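 active = lowest replicate activation of at least 40%, so every replicate reaches that level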
GSK3A inh – human GSK-3 alpha kinase inhibition | ADP-Glo luminescence, 60 min | P49840 | inhibition, % at 10 µM | hit rate 0.1% among 320,000;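 active = more than half of replicates show inhibition above 20%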;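 note: GST-tagged GSK-3 alpha with peptide substrate and 25 µM ATP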
Target sequence (P49840 whole entry, looked up): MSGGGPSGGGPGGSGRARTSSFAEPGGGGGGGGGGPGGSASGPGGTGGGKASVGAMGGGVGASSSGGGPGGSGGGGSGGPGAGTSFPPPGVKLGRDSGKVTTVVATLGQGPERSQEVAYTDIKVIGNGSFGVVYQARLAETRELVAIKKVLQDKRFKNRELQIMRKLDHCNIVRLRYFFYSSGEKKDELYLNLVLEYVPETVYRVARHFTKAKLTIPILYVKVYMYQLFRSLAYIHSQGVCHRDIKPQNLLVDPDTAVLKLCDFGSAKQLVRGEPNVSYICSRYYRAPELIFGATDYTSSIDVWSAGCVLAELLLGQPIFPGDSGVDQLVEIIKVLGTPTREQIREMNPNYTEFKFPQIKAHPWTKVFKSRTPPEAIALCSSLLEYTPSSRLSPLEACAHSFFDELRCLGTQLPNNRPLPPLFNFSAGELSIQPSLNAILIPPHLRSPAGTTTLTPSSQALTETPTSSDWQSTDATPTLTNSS
HIV Env fusion – HIV envelope-mediated fusion inhibition; hit rate 1.1% among 360,000; HeLa-JRFL Env/CEM21 cell fusion, luciferase; inhibition, % at 12.3 µM; AID 651610;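 active = mean replicate inhibition score of at least 50 and every replicate individually at or above 50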
STK33 kinase inh – human STK33 kinase inhibition. Q9BYT3. purified STK33, MBP phosphorylation, ADP-Glo luminescence. inhibition, % at 10 µM. hit rate 0.073% among 320,000. AID 2661;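 active = inhibition at or above 25%, using the most active replicate where run in duplicate; inactive = inhibition below 25%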
CDK5 inh – CDK5/p35 (human) kinase inhibition; Q00535+Q15078; Recombinant CDK5/p35, ADP-Glo luminescence, 60 min; inhibition, % at 10 µM; hit rate 0.01% among 330,000; AID 488839;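 active = highest replicate inhibition of at least 50% and at least 75% of replicates reaching 50%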
GSK3B inh – blocks human GSK3beta kinase activity. P49841. GST-GSK3beta kinase, ADP-Glo luminescence, 60 min; active compounds read low. activity score (negative = inhibition), % at 10 µM. hit rate 0.038% among 300,000;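 active = more than half of replicate wells score below -50%, meaning over 50% inhibition versus plate controls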
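Test system: GST-tagged human GSK3beta kinase, cell-free; evaluation: activity score scaled between in-plate DMSO and GW8510 controls; measured by: ADP-Glo luminescence; incubation: 60 min reaction, RT; benchmarks: DMSO and 20 µM GW8510; reagent: peptide substrate plus 25 µM ATP (final); medium: Tris/MgCl2 kinase buffer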
Hits are given with their value; - = inactive; ? = inconclusive; . = not tested or not shown; ! = a repeat was not active; [ ] = dose if it differs, or a comment. Shown are actives, neighbours in structure and some others; about 1.4% of the full set was active somewhere.

SMILES	INS-1E GSIS act	GSK3A inh	HIV Env fusion	STK33 kinase inh	CDK5 inh	GSK3B inh
N#CC(C#N)=C1c2cc(S(N)(=O)=O)ccc2-c2ccc(S(N)(=O)=O)cc21	-	.	-	.	-	.
COC(=O)C1=C(C)N(Cc2cccc(C(F)(F)F)c2)C(=NCc2cccc(C(F)(F)F)c2)NC1c1ccc(Cl)cc1 (configuration not stated)	784.7	.	?	.	.	.
C[C@H]1CCCCO[C@@H](CN(C)C(=O)C2CCCCC2)[C@@H](C)CN([C@@H](C)CO)C(=O)c2cc(NC(=O)Nc3ccccc3)ccc2O1	-	.	63.7[16.7 µM]	.	.	.
CCn1c(COc2ccccc2)nnc1SCC(=O)Nc1cc(C)ccc1OC	-	-	.	-	-	-
COc1ccc(/C=N/NC(=O)CN(C2=NS(=O)(=O)c3ccccc32)c2ccccc2)cc1OC	60	-	-	-	-	-
COC(=O)C1=C(C)N(Cc2ccccc2)C(=NCCc2ccccn2)N[C@H]1c1cccc(C(F)(F)F)c1	-	-	80.0	-	-	.
COCC(=O)N1C[C@H](C)[C@@H](OC)CN(C)C(=O)c2ccc(NC(=O)c3cc(C)on3)cc2OC[C@H]1C	-	.	.	.	.	.
O=c1cc(Cl)[nH]c(=O)n1Cc1ccccc1	48	-	-	-	-	-
NC1=C(Cl)C(=O)c2ccc(S(N)(=O)=O)cc2C1=O	-	.	63	.	-	.
COc1cc(/C=N/n2c(C3CCCCC3)n[nH]c2=S)ccc1O	-	-	-	34	-	-
CN1C(=O)c2cc(NC(=O)Nc3cccc(Cl)c3)ccc2OC[C@H]2O[C@H](CC(=O)O)CC[C@H]21	-	.	-	.	.	.
O=C(O)CSCC(=O)Nc1ccc(C2CCCCC2)cc1	-	-	97.9	-	-	-
CCN(CC)CCNCc1ccc(Br)cc1OCC(=O)NCc1ccccc1	62	-	-	-	-	-
CSc1nc2c(c(=O)n1Cc1ccccc1)SC(C)C2 (configuration not stated)	44.8	-	.	-	-	-
CCOC(=O)C1C(=O)OC(C)(C)C1C(CC)C(=O)c1c(C)cc(C)cc1C (configuration not stated)	-	-	76.3	-	.	-
CC(C(=O)NC(C)(C)C)n1c(C(c2ccccc2)c2ccccc2)nc2ccccc21 (configuration not stated)	-	.	87	.	.	.
C[C@@H]1CN([C@H](C)CO)C(=O)c2cc(-c3ccc(C#N)cc3)cnc2O[C@H]1CN(C)C(=O)CC1CC1	-	.	-	.	.	.
Cc1ccc2c(c1)N(C(C)C(=O)NCc1ccccn1)C(=O)CO2 (configuration not stated)	-	-	-	-	-	-
CC(C)(C)C(=O)Cn1c(=O)n(CC2CCCO2)c(=O)c2ccccc21 (configuration not stated)	-	-	.	-	-	-
O=C(Cc1ccc(NC(=O)C2CCCN(C(=O)c3ccccc3)C2)cc1)Nc1cccc(C(=O)N2CCCCC2)c1 (configuration not stated)	79	.	-	.	.	.
C[C@H]1CN([C@@H](C)CO)C(=O)c2cc(-c3cccnc3)cnc2O[C@@H]1CN(C)Cc1ccccc1	-	.	-	.	.	.
Cc1nn(-c2nc3ccccc3[nH]2)c(=O)c2ccccc12	-	-	72	-	-	-
CCCCCCNS(=O)(=O)c1ccc(OC)c(OC)c1	.	-	-	-	-	-
CCOC(=O)c1ccc(NC(=O)c2nc[nH]c2C(=O)NC)cc1	-	-	-	-	-	-
